According to article PMC6438620 (Bioorganic & medicinal chemistry letters, 2018):

How the values were obtained:
[1] = Clinical chemistry analysis of blood samples; format: in vivo, C57BL6 mice; settings: 5 mg/kg, daily i.p. dosing for 7 days, n = 5
Outline: (§1)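 Female C57BL6 mice were dosed with test compound at 5 mg/kg i.p. once daily for seven consecutive days and sacrificed 24 h after the last injection. Blood clinical chemistry covered electrolytes, minerals, total protein, albumin, globulin, A/G ratio, BUN, ALT, AST, GLDH, ALP, bilirubin, amylase and creatine kinase.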

[2] = test system: serotonin receptors; experiment: PDSP binding at serotonin receptor subtypes
[3] = Tissue distribution by LC-MS/MS after 7-day i.p. treatment; settings: 5 mg/kg i.p. daily for 7 days, 24 h after last injection
[4] = test system: LLC luc and MDA MB-231 cell lines; experiment: MTT colorimetric cytotoxicity assay, values given over both cell lines; settings: for Cytotoxic activity compared with penfluridol: MTT, LLC luc and MDA MB-231
[5] = Toxicity in mice; settings: mouse, in vivo
Outline: as §1

[6] = target: H1 (histamine receptor 1) (Homo sapiens, UniProt P35367); experiment: PDSP primary binding and radioligand binding
H1 (histamine receptor 1), sequence (P35367 whole entry): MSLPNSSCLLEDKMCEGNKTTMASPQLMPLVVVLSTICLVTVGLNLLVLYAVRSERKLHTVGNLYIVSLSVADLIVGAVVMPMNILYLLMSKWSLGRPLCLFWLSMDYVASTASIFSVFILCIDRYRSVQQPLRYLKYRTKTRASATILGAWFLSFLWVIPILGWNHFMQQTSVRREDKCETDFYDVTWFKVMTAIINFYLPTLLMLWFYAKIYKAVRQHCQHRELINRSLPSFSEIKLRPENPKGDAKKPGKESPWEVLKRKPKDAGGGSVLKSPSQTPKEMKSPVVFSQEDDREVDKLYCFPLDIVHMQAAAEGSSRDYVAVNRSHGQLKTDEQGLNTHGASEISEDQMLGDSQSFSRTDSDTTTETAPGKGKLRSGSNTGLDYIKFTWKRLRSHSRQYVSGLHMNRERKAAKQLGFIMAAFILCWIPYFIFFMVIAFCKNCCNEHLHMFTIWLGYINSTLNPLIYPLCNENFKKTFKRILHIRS

[7] = target: H2 (histamine receptor 2) (Homo sapiens, UniProt P25021); experiment: PDSP primary binding and radioligand binding
H2 (histamine receptor 2), sequence (P25021 whole entry): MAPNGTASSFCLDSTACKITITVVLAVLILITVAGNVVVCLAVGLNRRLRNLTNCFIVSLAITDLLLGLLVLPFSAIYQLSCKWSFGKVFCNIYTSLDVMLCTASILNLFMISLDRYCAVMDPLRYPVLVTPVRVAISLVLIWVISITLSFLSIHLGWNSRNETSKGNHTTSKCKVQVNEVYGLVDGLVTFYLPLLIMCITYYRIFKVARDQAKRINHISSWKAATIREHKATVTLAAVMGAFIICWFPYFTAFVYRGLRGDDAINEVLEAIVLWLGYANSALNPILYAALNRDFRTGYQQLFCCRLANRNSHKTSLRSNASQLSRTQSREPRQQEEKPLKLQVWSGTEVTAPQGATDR

[8] = target: T1, D4 dopamine receptor (Homo sapiens, UniProt P21917); experiment: PDSP primary binding and radioligand binding
T1 sequence (P21917 1-419): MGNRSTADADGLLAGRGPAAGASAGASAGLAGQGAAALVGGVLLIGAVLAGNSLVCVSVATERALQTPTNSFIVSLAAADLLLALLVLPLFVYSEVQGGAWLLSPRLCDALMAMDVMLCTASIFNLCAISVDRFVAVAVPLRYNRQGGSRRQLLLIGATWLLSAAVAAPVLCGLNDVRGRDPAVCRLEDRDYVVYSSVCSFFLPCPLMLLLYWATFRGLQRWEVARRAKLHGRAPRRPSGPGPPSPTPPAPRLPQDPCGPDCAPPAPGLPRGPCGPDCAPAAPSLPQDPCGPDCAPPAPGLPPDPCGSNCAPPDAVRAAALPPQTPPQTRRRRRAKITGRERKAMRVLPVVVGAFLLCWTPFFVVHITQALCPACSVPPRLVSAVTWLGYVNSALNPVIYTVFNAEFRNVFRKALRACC

Compound	Alkaline phosphatase (ALP) levels [1]	Blood urea nitrogen (BUN) levels [1]	Glutamate dehydrogenase (GLDH) [1]	Inhibition at some serotonin receptors ([2]; primary binding)	Distribution pattern: accumulation of the drug [3]	Toxicity in mice [5]	Cytotoxic activity compared with penfluridol [4]	also measured
OC1(c2ccc(Cl)c(C(F)(F)F)c2)CCN(CCCC(c2ccc(F)cc2)c2ccc(F)cc2)CC1 [penfluridol, reference compound]	decreased ALP levels	decreased BUN levels	increased GLDH	95–100%	predominantly in the adipose tissue and lungs			IC50 ([4]; Homo sapiens, MDA-MB-231, read-out: IC50 (cytotoxicity, MTT)): 4300 to 5100 nM
COc1ccc(N(CCCCN2CCC(O)(c3ccc(Cl)c(C(F)(F)F)c3)CC2)c2ccc(OC)cc2)cc1 [8c]	None of these changes was observed	None of these changes was observed	None of these changes was observed			no toxicity in mice		Concentration of the drug in all tested samples (plasma, brain, lungs, adipose tissue) [3]: lower concentration of the drug in all tested samples
OC1(c2ccc(Cl)c(C(F)(F)F)c2)CCN(CCCC(c2ccccc2)c2ccccc2)CC1 [8b]							reduced activity	
OC1(c2ccc(Cl)c(C(F)(F)F)c2)CCN(CCCCN(c2ccc(F)cc2)c2ccc(F)cc2)CC1 [11b]				50–80%				Activity at H1 receptor [6]: abolished activity; Change of Ki values compared to penfluridol ([2]; other serotonin receptor subtypes): 3–16 fold; Inhibition levels at other serotonin receptor subtypes ([2]; primary binding, other serotonin receptor subtypes): > 90%; Activity at H2 receptor [7]: abolished activity
OC1(c2ccc(Cl)c(C(F)(F)F)c2)CCN(CCCCCc2ccc(F)cc2)CC1 [compound 13]							reduced activity	
OC1(c2ccc(Cl)c(C(F)(F)F)c2)CCN(CCCCC(c2ccc(F)cc2)c2ccc(F)cc2)CC1 [8a]					predominantly in the adipose tissue and lungs	no toxicity in mice		Level of the drug in the brain relative to penfluridol [3]: higher level of the drug in the brain relative to penfluridol; Ki [8]: 25 nM
